The results in this text go back to ChEMBL document CHEMBL3351594, “Cytotoxic dimeric epipolythiodiketopiperazines from the ascomycetous fungus Preussia typharum” (J Nat Prod, 2014).

The subject of one test is MIA PaCa-2. The test is described as follows: Cytotoxicity against human MIAPaCa2 cells up to 30 uM after 24 hrs by MTT assay. Type of test: functional, cell-based. A general note: Tetrazolium dyes change colour on reduction, which living cells bring about.
The nature of test [1]: Cytotoxicity against human MIAPaCa2 cells after 24 hrs by MTT assay. It counts as functional, cell-based. Conditions: MIA PaCa-2, 24 h.
The subject of the next test is SK-OV-3. The test is described as follows: Resistance ratio of GI50 for human P-gp expressing SKOV3-M6/6 cells to GI50 for human SKOV3 cells. Type of test: functional. The method, boiled down:
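SRB assay in SK-OV-3 and its P-gp/MDR1 single-cell clone SK-OV-3/MDR-1-6/6; GI50 from percent growth dose–response curves, n = 3 or 4 independent experiments; relative resistance taken as ratio of GI50 in the MDR line to parental.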

Test [2] can be described thus: Cytotoxicity against human SKOV3 cells by SRB method. It counts as functional. To be noted: SK-OV-3. The method, boiled down: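 SRB assay in SK-OV-3 cells; percent cell growth per Boyd et al.; GI50, TGI and LC50 fitted from dose–response curves of percent growth; mean ± SE, n = 3 or 4 independent experiments.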
For orientation: In SRB staining, fixed cells bind dye roughly in proportion to their protein.

Test [3] is described as follows: Cytotoxicity against human P-gp expressing SKOV3-M6/6 cells by SRB assay. It counts as functional. The method, boiled down:
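SRB assay in SK-OV-3/MDR-1-6/6 cells, a single-cell clone of SKOV-3/MDR1 (P-gp). Percent cell growth follows Boyd et al. GI50 was derived from dose–response curves of percent growth. Results are mean ± SE of n = 3 or 4 independent experiments. Relative resistance is calculated against parental SK-OV-3.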

The target of another test is mTORC1 (Homo sapiens) (UniProt P42345+Q8N122+Q9BVC4). To be noted: HeLa, 100 nM.

Activity calls are given as the source filed them. No cut-off for these calls is given here.

Sequence of mTORC1 (Homo sapiens) (Q8N122 whole entry, looked up, other chains not shown): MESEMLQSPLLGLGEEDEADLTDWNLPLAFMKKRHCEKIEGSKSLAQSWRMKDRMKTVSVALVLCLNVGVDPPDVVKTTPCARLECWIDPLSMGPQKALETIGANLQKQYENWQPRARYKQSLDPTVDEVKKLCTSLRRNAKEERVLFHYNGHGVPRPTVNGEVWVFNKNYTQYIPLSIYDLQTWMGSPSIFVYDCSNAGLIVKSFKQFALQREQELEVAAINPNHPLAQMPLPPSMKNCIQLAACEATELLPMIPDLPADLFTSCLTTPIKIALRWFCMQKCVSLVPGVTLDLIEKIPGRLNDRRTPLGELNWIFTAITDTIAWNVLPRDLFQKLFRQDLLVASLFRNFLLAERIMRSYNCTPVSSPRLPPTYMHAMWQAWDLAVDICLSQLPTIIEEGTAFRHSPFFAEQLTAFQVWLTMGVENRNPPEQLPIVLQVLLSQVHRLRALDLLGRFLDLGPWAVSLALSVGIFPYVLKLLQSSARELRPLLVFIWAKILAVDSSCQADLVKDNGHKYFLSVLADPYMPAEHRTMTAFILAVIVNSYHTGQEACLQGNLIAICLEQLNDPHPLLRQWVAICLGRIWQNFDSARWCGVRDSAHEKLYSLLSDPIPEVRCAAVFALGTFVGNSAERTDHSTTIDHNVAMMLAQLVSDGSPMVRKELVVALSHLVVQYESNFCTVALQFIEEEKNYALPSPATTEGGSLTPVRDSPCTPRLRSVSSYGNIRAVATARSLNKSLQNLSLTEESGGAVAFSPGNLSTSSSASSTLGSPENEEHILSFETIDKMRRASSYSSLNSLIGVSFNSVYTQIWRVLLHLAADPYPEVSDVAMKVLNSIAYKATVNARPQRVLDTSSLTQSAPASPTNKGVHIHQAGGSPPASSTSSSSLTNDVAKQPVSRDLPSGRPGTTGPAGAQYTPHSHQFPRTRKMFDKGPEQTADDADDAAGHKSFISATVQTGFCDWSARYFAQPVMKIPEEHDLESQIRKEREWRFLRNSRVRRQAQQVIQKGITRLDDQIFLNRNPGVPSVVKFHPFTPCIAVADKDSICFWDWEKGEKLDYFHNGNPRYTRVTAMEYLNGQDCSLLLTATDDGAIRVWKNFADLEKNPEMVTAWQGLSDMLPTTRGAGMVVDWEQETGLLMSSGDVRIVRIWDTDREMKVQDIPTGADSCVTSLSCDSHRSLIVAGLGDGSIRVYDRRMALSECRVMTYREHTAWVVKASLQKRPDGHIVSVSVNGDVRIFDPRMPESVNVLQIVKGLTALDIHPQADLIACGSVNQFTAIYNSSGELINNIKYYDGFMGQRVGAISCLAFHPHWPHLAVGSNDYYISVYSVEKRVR
Sequence of mTORC1 (Homo sapiens) (Q9BVC4 whole entry, looked up, other chains not shown): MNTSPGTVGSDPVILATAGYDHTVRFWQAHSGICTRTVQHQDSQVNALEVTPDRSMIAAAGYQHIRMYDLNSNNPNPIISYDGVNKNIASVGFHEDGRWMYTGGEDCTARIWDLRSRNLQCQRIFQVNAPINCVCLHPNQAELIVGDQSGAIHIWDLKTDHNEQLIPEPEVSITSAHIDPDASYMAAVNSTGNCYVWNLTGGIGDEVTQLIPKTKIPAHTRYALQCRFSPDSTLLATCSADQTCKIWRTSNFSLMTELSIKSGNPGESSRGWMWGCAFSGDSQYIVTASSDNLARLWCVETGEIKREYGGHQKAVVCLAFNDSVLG

Take `CS[C@@]1(C(C)C)C(=O)N2[C@H]3Nc4ccccc4[C@@]3(C34c5ccccc5N[C@H]3N3C(=O)[C@@](CO)(SC)N(C)C(=O)[C@]3(SC)[C@H]4O)[C@H](O)[C@]2(SC)C(=O)N1C` (stereo not given in full): the outcome with MIA PaCa-2 was inactive.
Usually IC50 stands for the concentration that inhibits the measured activity by half. Low readings indicate greater potency, high ones weaker potency. Consider `CC(C)[C@@]12SS[C@]3(C(=O)N1C)[C@@H](O)[C@]1(C45c6ccccc6N[C@H]4N4C(=O)[C@]6(CO)SSSS[C@]4(C(=O)N6C)[C@H]5O)c4ccccc4N[C@@H]1N3C2=O` (stereo not given in full), for which inhibition in test [1] was half-maximal at 43.1 nM (IC50). That is a double-digit nanomolar value.
Same read-out and setting: the same measure for `CC(C)[C@@]12SS[C@]3(C(=O)N1C)[C@@H](O)[C@]1(C45c6ccccc6N[C@H]4N4C(=O)[C@@]6(CO)SSSS[C@@]4(C(=O)N6C)[C@H]5O)c4ccccc4N[C@@H]1N3C2=O` (stereo not given in full): 9.1 nM.
Usually GI50 stands for the concentration at which growth is held to half of that of the control. A high value points to lower sensitivity of the cells. `CC(=O)O[C@H]1C(=O)[C@@]2(C)[C@H]([C@H](OC(=O)c3ccccc3)[C@]3(O)C[C@H](OC(=O)[C@H](O)[C@@H](NC(=O)c4ccccc4)c4ccccc4)C(C)=C1C3(C)C)[C@]1(OC(C)=O)CO[C@@H]1C[C@@H]2O` [PACLITAXEL]: the Ratio in the test with SK-OV-3 came out at 127. Also, the GI50 was determined as 4.7 nM in test [2] and 600 nM in test [3].
Consider `CS[C@@]1(C(C)C)C(=O)N2[C@H]3Nc4ccccc4[C@@]3(C34c5ccccc5N(C)[C@H]3N3C(=O)[C@@](CO)(SC)N(C)C(=O)[C@]3(SC)[C@H]4O)[C@H](O)[C@]2(SC)C(=O)N1C` (stereo not given in full), for which, in the test on MIA PaCa-2, the outcome was inactive.
`CC(C)[C@@]12SS[C@]3(C(=O)N1C)[C@@H](O)[C@]1(C45c6ccccc6N[C@H]4N4C(=O)[C@]6(CO)SS[C@]4(C(=O)N6C)[C@H]5O)c4ccccc4N[C@@H]1N3C2=O` (stereo not given in full) came in with an IC50 in test [1] of 33.6 nM.
As to `CO[C@H]1C[C@@H]2CC[C@@H](C)[C@@](O)(O2)C(=O)C(=O)N2CCCC[C@H]2C(=O)O[C@H]([C@H](C)C[C@@H]2CC[C@@H](O)[C@H](OC)C2)CC(=O)[C@H](C)/C=C(\C)[C@@H](O)[C@@H](OC)C(=O)[C@H](C)C[C@H](C)/C=C/C=C/C=C/1C`, on mTORC1 (Homo sapiens), the inhibition entry was “Active”.
As to `CS[C@@]1(C(C)C)C(=O)N2[C@H]3N(C)c4ccccc4[C@@]3(C34c5ccccc5N[C@H]3N3C(=O)[C@@](CO)(SC)N(C)C(=O)[C@]3(SC)[C@H]4O)[C@H](O)[C@]2(SC)C(=O)N1C` (stereo not given in full), in the test on MIA PaCa-2, the result was inactive.
